Results: ChEMBL document CHEMBL4406880, “Design, synthesis, and bioactivity of dihydropyrimidine derivatives as kinesin spindle protein inhibitors” (Bioorg Med Chem, 2019)

Experiments:
Type in all cases: functional
[1] = system: CCRF-CEM; experiment: Growth inhibition of human CCRF-CEM cells assessed as growth percentage at 10 uM incubated for 48 hrs by sulforhodamine B assay relative to control; conditions: read-out: Activity
Summary of the method: (§1)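 NCI-60 one-dose screen: cells in RPMI 1640 with 5% FBS and 2 mM L-glutamine, plated at 5,000–40,000 cells/well and preincubated 24 h at 37 °C, 5% CO2. Compound is added from a DMSO stock to a final 10 µM and incubated 48 h. Cells are TCA-fixed and stained with sulforhodamine B, read at 515 nm. Output is % growth versus untreated control, with a time-zero plate.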

[2] = system: K562; experiment: Growth inhibition of human K562 cells assessed as growth percentage at 10 uM incubated for 48 hrs by sulforhodamine B assay relative to control; conditions: K562, 48 h, read-out: Activity
Summary of the method: (§2)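 NCI-60 one-dose screen. Cells in RPMI 1640 with 5% FBS and 2 mM L-glutamine, seeded at 5,000–40,000 cells/well according to doubling time, and preincubated overnight at 37 °C, 5% CO2. A time-zero plate was TCA-fixed at drug addition. Compound from DMSO stock, final 10 µM, 48 h; DMSO vehicle controls. Fixation with TCA, 10% final (16% for suspension cells). SRB stain, Tris solubilization, A515. Result given as % growth versus untreated cells.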

[3] = system: HL-60(TB); experiment: Growth inhibition of human HL-60(TB) cells assessed as growth percentage at 10 uM incubated for 48 hrs by sulforhodamine B assay relative to control; conditions: HL-60, 48 h, read-out: Activity
Summary of the method: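 NCI-60 single-dose screen. Cells in RPMI 1640 with 5% FBS and 2 mM L-glutamine are plated at 5,000–40,000 cells/well and preincubated overnight at 37 °C, 5% CO2. Compound is added from a DMSO stock at 10 µM final for 48 h. Cells are TCA-fixed (suspension cells 16% final) and stained with SRB. Absorbance is read at 515 nm, and percentage growth is calculated against untreated controls with a time-zero plate.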

[4] = system: HOP-62; experiment: Growth inhibition of human HOP62 cells assessed as growth percentage at 10 uM incubated for 48 hrs by sulforhodamine B assay relative to control; conditions: HOP-62, 48 h, read-out: Activity; summary of the method: as §2
[5] = system: NCI-H226; experiment: Growth inhibition of human NCI-H226 cells assessed as growth percentage at 10 uM incubated for 48 hrs by sulforhodamine B assay relative to control; conditions: NCI-H226, 48 h, read-out: Activity; summary of the method: as §2
[6] = system: NCI-H23; experiment: Growth inhibition of human NCI-H23 cells assessed as growth percentage at 10 uM incubated for 48 hrs by sulforhodamine B assay relative to control; conditions: NCI-H23, 48 h, read-out: Activity; summary of the method: as §2
[7] = system: NCI-H460; experiment: Growth inhibition of human NCI-H460 cells assessed as growth percentage at 10 uM incubated for 48 hrs by sulforhodamine B assay relative to control; conditions: NCI-H460, 48 h, read-out: Activity; summary of the method: as §2
[8] = system: HCC 2998; experiment: Growth inhibition of human HCC2998 cells assessed as growth percentage at 10 uM incubated for 48 hrs by sulforhodamine B assay relative to control; conditions: HCC 2998, 48 h, read-out: Activity; summary of the method: as §1
[9] = system: HCT-15; experiment: Growth inhibition of human HCT15 cells assessed as growth percentage at 10 uM incubated for 48 hrs by sulforhodamine B assay relative to control; conditions: HCT-15, 48 h, read-out: Activity; summary of the method: as §1
[10] = system: SW-620; experiment: Growth inhibition of human SW620 cells assessed as growth percentage at 10 uM incubated for 48 hrs by sulforhodamine B assay relative to control; conditions: SW-620, 48 h, read-out: Activity
Summary of the method: (§3)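 NCI-60 single-dose screen. Cells were grown in RPMI 1640 with 5% FBS and 2 mM L-glutamine and plated at 5,000–40,000 cells/well. After an overnight preincubation at 37 °C in 5% CO2, compound was added at a final 10 µM from a DMSO stock, with DMSO/PBS controls. After 48 h, cells were TCA-fixed and stained with 0.4% SRB, and absorbance was read at 515 nm. Growth is given as a percentage of untreated control.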

[11] = system: SF-268; experiment: Growth inhibition of human SF268 cells assessed as growth percentage at 10 uM incubated for 48 hrs by sulforhodamine B assay relative to control; conditions: SF-268, 48 h, read-out: Activity; summary of the method: as §3
[12] = system: SF-539; experiment: Growth inhibition of human SF539 cells assessed as growth percentage at 10 uM incubated for 48 hrs by sulforhodamine B assay relative to control; conditions: SF-539, 48 h, read-out: Activity; summary of the method: as §3
[13] = system: Malme-3M; experiment: Growth inhibition of human MALME-3M cells assessed as growth percentage at 10 uM incubated for 48 hrs by sulforhodamine B assay relative to control; conditions: read-out: Activity; summary of the method: as §2
[14] = system: SK-MEL-2; experiment: Growth inhibition of human SK-MEL-2 cells assessed as growth percentage at 10 uM incubated for 48 hrs by sulforhodamine B assay relative to control; conditions: SK-MEL-2, 48 h, read-out: Activity; summary of the method: as §3
[15] = system: SK-MEL-5; experiment: Growth inhibition of human SK-MEL-5 cells assessed as growth percentage at 10 uM incubated for 48 hrs by sulforhodamine B assay relative to control; conditions: SK-MEL-5, 48 h, read-out: Activity; summary of the method: as §3
[16] = system: UACC-62; experiment: Growth inhibition of human UACC62 cells assessed as growth percentage at 10 uM incubated for 48 hrs by sulforhodamine B assay relative to control; conditions: UACC-62, 48 h, read-out: Activity; summary of the method: as §3
[17] = system: OVCAR-8; experiment: Growth inhibition of human OVCAR8 cells assessed as growth percentage at 10 uM incubated for 48 hrs by sulforhodamine B assay relative to control; conditions: OVCAR-8, 48 h, read-out: Activity; summary of the method: as §3
[18] = system: A498; experiment: Growth inhibition of human A498 cells assessed as growth percentage at 10 uM incubated for 48 hrs by sulforhodamine B assay relative to control; conditions: A498, 48 h, read-out: Activity; summary of the method: as §1
[19] = system: ACHN; experiment: Growth inhibition of human ACHN cells assessed as growth percentage at 10 uM incubated for 48 hrs by sulforhodamine B assay relative to control; conditions: read-out: Activity; summary of the method: as §1
[20] = system: RXF 393; experiment: Growth inhibition of human RXF393 cells assessed as growth percentage at 10 uM incubated for 48 hrs by sulforhodamine B assay relative to control; conditions: RXF 393, 48 h, read-out: Activity; summary of the method: as §3
[21] = system: SN12C; experiment: Growth inhibition of human SN12C cells assessed as growth percentage at 10 uM incubated for 48 hrs by sulforhodamine B assay relative to control; conditions: read-out: Activity; summary of the method: as §3
[22] = system: TK-10; experiment: Growth inhibition of human TK10 cells assessed as growth percentage at 10 uM incubated for 48 hrs by sulforhodamine B assay relative to control; conditions: TK-10, 48 h, read-out: Activity; summary of the method: as §3
[23] = system: UO-31; experiment: Growth inhibition of human UO31 cells assessed as growth percentage at 10 uM incubated for 48 hrs by sulforhodamine B assay relative to control; conditions: UO-31, 48 h, read-out: Activity; summary of the method: as §3
[24] = system: BT-549; experiment: Growth inhibition of human BT549 cells assessed as growth percentage at 10 uM incubated for 48 hrs by sulforhodamine B assay relative to control; conditions: BT-549, 48 h, read-out: Activity; summary of the method: as §1

Structure (SMILES) | growth at 10 µM [1] | growth at 10 µM [2] | growth at 10 µM [3] | growth at 10 µM [4] | growth at 10 µM [5] | growth at 10 µM [6] | growth at 10 µM [7] | growth at 10 µM [8] | growth at 10 µM [9] | growth at 10 µM [10] | growth at 10 µM [11] | growth at 10 µM [12] | growth at 10 µM [13] | growth at 10 µM [14] | growth at 10 µM [15] | growth at 10 µM [16] | growth at 10 µM [17] | growth at 10 µM [18] | growth at 10 µM [19] | growth at 10 µM [20] | further results
CC(=O)C1=C(C)NC(=O)NC1c1ccc2c(c1)OCO2 (racemic) | 98.5% | 104% | 98.6% | 103% | 99.6% | 101% | 114% | 107% | 106% | 104% | 107% | 102% | 104% | 110% | 100% | 98.9% | 103% | 120% | 108% | 95.2% | growth at 10 µM [21]: 102%; growth at 10 µM [22]: 103%; growth at 10 µM [23]: 83.4%; growth at 10 µM [24]: 112%
CC1=C(C(=O)c2ccccc2)C(c2ccc3c(c2)OCO3)NC(=S)N1 (racemic) | 41.2% | 24.6% | 2.6% | 51.8% | 66.5% | 48% | 8.05% | 62.2% | 33.7% | 24.2% | 75.8% | 36.4% | 54.5% | 60.5% | 28.2% | 51.6% | 46.7% | -12.5% | 45.5% | 59.5% | growth at 10 µM [21]: 51.4%; growth at 10 µM [22]: 66%; growth at 10 µM [23]: 55.7%; growth at 10 µM [24]: 50.6%
CC(=O)C1=C(C)NC(=S)NC1c1ccc2c(c1)OCO2 (racemic) | 101% | 98.6% | 96.4% | 104% | 102% | 107% | 109% | 108% | 108% | 106% | 100% | 98.7% | 108% | 106% | 100% | 98.6% | 103% | 115% | 103% | 102% | growth at 10 µM [21]: 104%; growth at 10 µM [22]: 97.6%; growth at 10 µM [23]: 81%; growth at 10 µM [24]: 108%
